Assays:
CEM-SS [1] = experiment: Concentration required to protect CEM-SS cells from HIV-1 mediated uM; assay type: functional, cell-based, Homo sapiens
Summary of the method: (§1)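 CEM-SS cells were infected with HIV-1 RF at MOI about 0.12 TCID50/cell for 4 h at 37 °C, then the virus supernatant was removed. Cells at 10^4/well were exposed to compound diluted from DMSO (maximum 100 µM) in triplicate wells. After 6 days at 37 °C, 5% CO2, viability was read with XTT. EC50 = concentration giving 50% protection from viral cytopathicity relative to infected controls.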

CEM-SS [2] = experiment: Antiviral activity against HIV-1 determined by concentration which resulted in cytotoxicity of 50% of CEM-SS cell population relative to drug-free controls; assay type: functional, cell-based; settings: Homo sapiens
Summary of the method: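 Cytotoxicity in uninfected CEM-SS cells (RPMI 1640, 10% heat-inactivated FCS, 25 mM HEPES, antibiotics; 37 °C, 5% CO2). Compounds dissolved in DMSO, diluted in medium, top concentration 100 µM, duplicate wells per concentration. 10^4 cells/well, 6-day incubation, viability by XTT dye. IC50 = concentration reducing cell growth by 50% of uninfected controls.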

CEM-SS [3] = experiment: Concentration required to protect CEM-SS cells from HIV-1 mediated cytopathicity by 50% relative to drug-free controls was determined; assay type: functional, cell-based, Homo sapiens; summary of the method: as §1
[4] = target: Human immunodeficiency virus type 1 reverse transcriptase (Human immunodeficiency virus 1, UniProt Q72547); experiment: Inhibition of HIV-1 reverse transcriptase using a poly(rC):oligo(dG)12-18 template primer
Summary of the method: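 HIV-1 reverse transcriptase inhibition was measured with a poly(rC):oligo(dG)12-18 template:primer system.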

[5] = Therapeutic Index (IC50/EC50)
Summary of the method: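 Ratio of cytotoxic IC50 in uninfected CEM-SS cells to antiviral EC50 in HIV-1 RF-infected CEM-SS cells, both from 6-day XTT viability readings. Not determined when no EC50 was available.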

EC50 (CEM-SS [1]) | EC50 (CEM-SS [3]; Homo sapiens, CEM-SS) [µM] | EC50 [4] [µM] | EC50 (CEM-SS [3]; cem-ss) [µM] | SMILES | IC50 (CEM-SS [2]) [µM] | TI [5] [Ratio]
Not Active | – | – | – | CCCc1cc(=O)oc2c1c1c(c3oc(C)c(C)c(=O)c32)C=CC(C)(C)O1 | > 100 | –
– | > 100 | – | – | CCCc1cc(=O)oc2c3c(c4c(c12)OC(C)(C)C=C4)O[C@H](C)C(C)(C)C3=O | 19 | –
Not Active | – | – | – | CCCc1cc(=O)oc2c(C(=O)CC)c(OCC)c3c(c12)OC(C)(C)C=C3 | 6.6 | –
Not Active | – | – | – | CCCc1cc(=O)oc2c3c(c4c(c12)OC(C)(C)C=C4)O[C@H](C)C(C)(C)[C@@H]3O | 20 | –
– | > 100 | – | – | CCCc1cc(=O)oc2c3c(c4c(c12)OC(C)(C)C=C4)OC(C)(C)[C@H](C)[C@@H]3O (racemic) | 21 | –
– | 7.2 | 50 | – | CCCc1cc(=O)oc2c3c(c4c(c12)OC(C)(C)C=C4)OC[C@H](C)[C@@H]3O (racemic) | 22 | 3.1
Not Active | – | – | – | CCCc1cc(=O)oc2c(C(=O)C(C)C(C)(C)O)c(O)c3c(c12)OC(C)(C)C=C3 (racemic) | – | –
Not Active | – | – | – | CCCc1cc(=O)oc2c3c(c4c(c12)OC(C)(C)C=C4)O[C@H](CC)[C@H](C)[C@H]3O (racemic) | 21 | –
– | 5.7 | 5 | – | CCCc1cc(=O)oc2c3c(c4c(c12)OC(C)(C)C=C4)OC(C)(C)[C@H](C)[C@H]3O (racemic) | 21 | 3.7
Not Active | – | – | – | CCCc1cc(=O)oc2c3c(c4c(c12)OC(C)(C)C=C4)OC[C@H](C)C3=O (racemic) | – | –
Not Active | – | – | – | CCCc1cc(=O)oc2c3c(c4c(c12)OC(C)(C)C=C4)O[C@H](C(C)C)[C@@H](C)[C@@H]3O (racemic) | 6.5 | –
Not Active | – | – | – | CCCc1cc(=O)oc2c3c(c4c(c12)OC(C)(C)C=C4)O[C@H](CC)[C@H](C)[C@@H]3O (racemic) | 12 | –
– | 2.4 | 32 | – | CCCc1cc(=O)oc2c3c(c4c(c12)OC(C)(C)C=C4)O[C@H](C)C(C)(C)[C@H]3O (racemic) | 15 | 6.2
– | 1.7 | 2 | – | CCCc1cc(=O)oc2c3c(c4c(c12)OC(C)(C)C=C4)O[C@H](CC)[C@@H](C)[C@H]3O (racemic) | 14 | 8.2
Not Active | – | – | – | CCCc1cc(=O)oc2c3c(c4c(c12)OC(C)(C)C=C4)OC[C@H](C)[C@H]3O (racemic) | 22 | –
– | > 100 | – | – | CCCc1cc(=O)oc2c3c(c4c(c12)OC(C)(C)C=C4)O[C@H](C)[C@H](C)[C@H]3O (racemic) | 20 | –
– | 1.2 | 40 | – | CCCc1cc(=O)oc2c3c(c4c(c12)OC(C)(C)C=C4)O[C@H](C)[C@@H](C)C3=O (racemic) | 19 | 16

EC50 (CEM-SS [1]) | EC50 (CEM-SS [3]; Homo sapiens, CEM-SS) [µM] | EC50 [4] [µM] | EC50 (CEM-SS [3]; cem-ss) [µM] | SMILES | IC50 (CEM-SS [2]) [µM] | TI [5] [Ratio]
Not Active | – | – | – | CCCc1cc(=O)oc2c(C(=O)C(C)(C)C(C)O)c(O)c3c(c12)OC(C)(C)C=C3 (racemic) | 37 | –
Not Active | – | – | – | CCCc1cc(=O)oc2c3c(c4c(c12)OC(C)(C)C=C4)O[C@H](C(C)C)[C@@H](C)[C@H]3O (racemic) | 6.5 | –
Not Active | – | – | – | CCCc1cc(=O)oc2c3c(c4c(c12)OC(C)(C)C=C4)O[C@H](C(C)C)[C@H](C)[C@@H]3O (racemic) | 6.9 | –
Not Active | – | – | – | CCCc1cc(=O)oc2c3c(c4c(c12)OC(C)(C)C=C4)O[C@H](C(C)C)[C@@H](C)C3=O (racemic) | 21 | –
– | 2.3 | – | – | CCCc1cc(=O)oc2c(C(=O)[C@@H](C)[C@H](C)O)c(O)c3c(c12)OC(C)(C)C=C3 (racemic) | 22 | 9.6
– | 6.2 | – | – | CCCc1cc(=O)oc2c(C(=O)[C@H](C)[C@H](C)O)c(O)c3c(c12)OC(C)(C)C=C3 (racemic) | 24 | 3.9
Not Active | – | – | – | CCCc1cc(=O)oc2c3c(c4c(c12)OC(C)(C)C=C4)OC(C)(C)[C@H](C)C3=O (racemic) | 2.4 | –
– | 2.8 | > 100 | – | CCCc1cc(=O)oc2c3c(c4c(c12)OC(C)(C)C=C4)O[C@H](C)[C@H](C)C3=O (racemic) | 12 | 4.3
Not Active | – | – | – | CCCc1cc(=O)oc2c3c(c4c(c12)OC(C)(C)C=C4)OC(C)(C)CC3O (racemic) | 11 | –
– | > 100 | – | – | CCCc1cc(=O)oc2c3c(c4c(c12)OC(C)(C)C=C4)O[C@H](CC)[C@@H](C)C3=O (racemic) | 18 | –
Not Active | – | – | – | CCCc1cc(=O)oc2c3c(c4c(c12)OC(C)(C)C=C4)OC[C@H](C)C31OCOCO1 (racemic) | 6.3 | –
Not Active | – | – | – | CCCc1cc(=O)oc2c(C(O)CC)c(OCC)c3c(c12)OC(C)(C)C=C3 (racemic) | 16 | –
– | 2 | 3.2 | – | CCCc1cc(=O)oc2c3c(c4c(c12)OC(C)(C)C=C4)O[C@H](CC)[C@@H](C)[C@@H]3O (racemic) | 18 | 9
– | – | 0.97 | 0.49 | CCCc1cc(=O)oc2c3c(c4c(c12)OC(C)(C)C=C4)O[C@H](C)[C@@H](C)[C@@H]3O (racemic) [CALANOLIDE A] | – | 47
Not Active | – | – | – | CCCc1cc(=O)oc2c3c(c4c(c12)OC(C)(C)C=C4)O[C@H](C)[C@H](C)[C@@H]3O (racemic) [CALANOLIDE C] | 18 | –
– | 0.27 | 0.32 | – | CCCc1cc(=O)oc2c3c(c4c(c12)OC(C)(C)C=C4)O[C@H](C)[C@@H](C)[C@@H]3O [CALANOLIDE A] | 23 | 85
